Only a selection was taken, and hits are over-represented in it overall.
T cruzi growth-1 = T. cruzi proliferation inhibition. T. cruzi beta-gal in NIH3T3, GalScreen luminescence, 90 h. inhibition, % at 8.34 µM. 77,000 compounds, 5.9% hits. AID 624255;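 active = mean inhibition above about 93%, with at least 55% of replicates each passing it, limit read from the data, passing the limit was not always enough; inconclusive = only one of those two conditions holds; inactive = neither condition holds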
IDH1 mut inh = blocks human IDH1 R132H reductase activity. 70,000 compounds, 0.18% hits. diaphorase/resazurin fluorescence, 60 min. O75874. inhibition, % at 10 µM; in the data active = inhibition above about 34%; inconclusive = no clear call, values can overlap the other calls; inactive = below about 11%;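 also: 0% = DMSO and 100% = no enzyme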
Target sequence (O75874 whole entry R132H): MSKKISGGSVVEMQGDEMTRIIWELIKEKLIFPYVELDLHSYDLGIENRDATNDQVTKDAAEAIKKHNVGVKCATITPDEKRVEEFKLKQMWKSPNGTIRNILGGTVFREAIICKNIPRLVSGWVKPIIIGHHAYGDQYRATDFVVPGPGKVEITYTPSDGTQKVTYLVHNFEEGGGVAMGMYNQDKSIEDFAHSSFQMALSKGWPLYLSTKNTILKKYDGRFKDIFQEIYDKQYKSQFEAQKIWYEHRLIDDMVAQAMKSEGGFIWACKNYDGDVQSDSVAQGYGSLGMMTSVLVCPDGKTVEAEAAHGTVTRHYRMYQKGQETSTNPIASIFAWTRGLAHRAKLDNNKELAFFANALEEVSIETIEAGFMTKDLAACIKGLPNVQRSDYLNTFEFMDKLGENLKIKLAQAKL
KDM4C inh = KDM4C (human) demethylase inhibition. GST-KDM4C 2-372, H3K9me3 peptide, LANCE TR-FRET. 96,000 compounds, 0.15% hits. Q9H3R0. inhibition, % at 12.5 µM;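 active = mean replicate inhibition above about 25%, with at least 55% of replicates also reaching it, limit read from the data, passing the limit was not always enough; inconclusive = only one of those two conditions met; inactive = neither condition met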
Target sequence (Q9H3R0 2-372 limits assumed): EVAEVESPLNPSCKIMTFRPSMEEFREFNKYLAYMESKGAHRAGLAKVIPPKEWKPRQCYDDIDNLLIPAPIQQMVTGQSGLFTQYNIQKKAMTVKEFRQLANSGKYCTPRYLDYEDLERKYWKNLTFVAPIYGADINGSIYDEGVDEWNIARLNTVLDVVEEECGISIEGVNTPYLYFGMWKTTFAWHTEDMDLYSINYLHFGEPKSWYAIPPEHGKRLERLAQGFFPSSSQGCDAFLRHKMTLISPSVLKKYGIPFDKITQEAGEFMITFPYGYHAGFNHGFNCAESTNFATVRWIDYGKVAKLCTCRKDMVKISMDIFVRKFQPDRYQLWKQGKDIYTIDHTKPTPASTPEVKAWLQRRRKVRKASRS
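System: N-terminal GST-fused human GASC-1 (KDM4C) fragment, residues 2-372; amount: enzyme final amount 10 nM; incubation: reaction 30 min RT, detection step 1 h RT; medium: HEPES buffer, pH 7.5, plus ascorbate; technique: LANCE TR-FRET, Eu antibody, ULight-streptavidin, EDTA, ex 340 nm, em 618/671 nm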
T cruzi growth-2 = inhibitors of T. cruzi proliferation | 5,600 compounds, 72% hits | inhibition, % at 8.35 µM | T. cruzi beta-gal in NIH3T3, GalScreen luminescence, 90 h | shares compounds with T cruzi growth-1;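 active = mean replicate inhibition above about 95% and at least 55% of replicates individually reaching it, limit read from the data; inconclusive = only one of the two criteria is met; inactive = neither criterion is met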
T cruzi growth-3 = Trypanosoma cruzi proliferation inhibition. shares compounds with T cruzi growth-1. T. cruzi beta-gal in NIH3T3, GalScreen luminescence, 90 h. inhibition, % at 2.09 µM. 5,600 compounds, 21% hits;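 active = mean inhibition above about 95%, with at least 55% of replicates also reaching it, limit read from the data; inconclusive = meets just one of the two conditions; inactive = meets neither condition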;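 also: plate controls were neutral control median for no effect and positive control median for full effect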
3T3 cytotox = NIH/3T3 (mouse) viability loss. NIH/3T3 viability, CellTiter-Glo ATP luminescence, 90 h. 5,600 compounds, 14% hits. shares compounds with T cruzi growth-1. cytotoxicity (signal decrease), % at 8.35 µM;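 active = mean signal decrease across replicates above about 35% based on untreated-well scatter, with enough replicates individually passing, limit read from the data; inconclusive = no rule stated though some were filed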;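 also: 0% = median of neutral control wells and 100% = median of positive control wells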
3T3 cytotox 2 = NIH/3T3 (mouse) viability loss; NIH/3T3 viability, CellTiter-Glo ATP luminescence, 90 h; 5,600 compounds, 56% hits; inhibition, % at 24.9 µM; shares compounds with T cruzi growth-1;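 active = mean loss of cell viability signal at or above a set limit, and enough replicates individually reaching it; inconclusive = meets only the mean limit or only the replicate share; inactive = meets neither condition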;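 also: 0% = median of neutral control wells and 100% = median of positive control wells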
The depositor's hits bear a star; ? = inconclusive; nt = no result shown; ! = not confirmed by another sample.

SMILES	T cruzi growth-1	IDH1 mut inh	KDM4C inh	T cruzi growth-2	T cruzi growth-3	3T3 cytotox	3T3 cytotox 2
C[C@H](CO)N1C[C@H](C)[C@H](CN(C)C(=O)Nc2ccc(F)cc2)Oc2cc(-c3cccc(C(=O)N(C)C)c3)ccc2S1(=O)=O	17.6	-0.1	-0.7	nt	nt	nt	nt
CCNC(=O)[C@H]1[C@H](CO)[C@H]2Cn3c(ccc(-c4ccccc4)c3=O)[C@H]2N1Cc1ccccc1	52.2	nt	3.0	nt	nt	nt	nt
O=C(O)CCCCCC(=O)N/N=C/c1ccccc1	nt	-0.2	nt	nt	nt	nt	nt
C[C@@H]1CCCCO[C@H](CN(C)CC2CCCCC2)[C@H](C)CN([C@H](C)CO)C(=O)c2cc(NC(=O)c3ccccc3)ccc2O1	118.0*	4.2	2.6	113.5*	65.0	14.5	105.0*
C[C@H]1CN([C@@H](C)CO)C(=O)c2cccc(NC(=O)CCCCCC(=O)Nc3ccccc3N)c2O[C@@H]1CN(C)Cc1ccc(Cl)c(Cl)c1	nt	nt	0.9	nt	nt	nt	nt
CN1c2ccc(Br)cc2[C@@H]2[C@@H](CCN2S(=O)(=O)c2cccc(F)c2)[C@H]1CO	?	nt	0.2	106.2*	27.5	15.4	34.6*
Cc1cccc(S(=O)(=O)N2CC[C@@H]3[C@H](CO)Nc4ccc(-c5ccccc5F)cc4[C@@H]32)c1	-8.0	nt	-0.5	nt	nt	nt	nt
CO[C@H]1CN(C)C(=O)c2ccc(NC(=O)c3ccccc3F)cc2OC[C@H](C)N(CC2CC2)C[C@H]1C	36.8	-0.1	0.4	nt	nt	nt	nt
C[C@@H]1CCCCO[C@H](CN(C)C(=O)Nc2ccc(C(F)(F)F)cc2)[C@@H](C)CN([C@H](C)CO)C(=O)c2cc(NC(=O)Cc3ccccc3)ccc2O1	88.5	0.1	-0.4	nt	nt	nt	nt
COCC#Cc1cnc2c(c1)C(=O)N([C@@H](C)CO)C[C@H](C)[C@H](CN(C)C(=O)CN1CCOCC1)O2	nt	0.5	0.1	nt	nt	nt	nt
C[C@@H]1CN([C@H](C)CO)C(=O)c2cc(NS(=O)(=O)c3cccs3)ccc2O[C@@H](C)CCCCO[C@@H]1CN(C)Cc1ccc(Cl)c(Cl)c1	?	0.5	1.2	90.9	110.9*	99.8*	90.6*
N#C[C@H]1[C@H](c2ccc(C3=CCCC3)cc2)[C@H](CO)N1C(=O)C1CC1	101.6*	nt	-0.9	96.4*	49.9	8.5	14.6
CCCNC(=O)N1CC2(CCN(C(=O)CC3CC3)CC2)c2c(n(C)c3cc(OC)ccc23)[C@H]1CO	nt	nt	-1.3	nt	nt	nt	nt
N#C[C@@H]1[C@@H](c2ccc(C#Cc3ccc(F)cc3)cc2)[C@H](CO)N1C(=O)C1CCCC1	91.7	nt	-4.3	nt	nt	nt	nt
COc1ccc(-c2ccc([C@H]3[C@@H](C#N)N(C(=O)C4CCCC4)[C@@H]3CO)cc2)cc1	106.0*	nt	-1.8	77.7	24.0	11.8	13.9
COc1ccccc1C#Cc1ccc2c(c1)O[C@@H](CN(C)Cc1ccccc1)[C@@H](C)CN([C@@H](C)CO)S2(=O)=O	122.2*	0.1	1.6	103.9*	105.9*	-18.7	7.3
CCS(=O)(=O)N1CCCCN2[C@H](CO)[C@@H](c3ccc(-c4ccc(C#N)cc4)cc3)[C@@H]2C1	19.0	nt	-4.1	nt	nt	nt	nt
OC[C@@H]1[C@H](c2ccc(-c3cccnc3)cc2)[C@H]2CN(Cc3ccccn3)CCCCN12	108.6*	nt	1.7	97.5*	75.0	3.6	6.4
COc1cccc(CNC(=O)c2cc3c(c(-c4cccc(-c5cccc(C#N)c5)c4)n2)[C@H](CCO)N([S@@](=O)C(C)(C)C)C3)c1	73.8	-0.3	-6.8	nt	nt	nt	nt
COCC(=O)N1CC2(C1)[C@@H](c1ccccc1)[C@@H](CO)N2C(=O)c1ccncc1	nt	nt	20.7	nt	nt	nt	nt
CN1C(=O)c2cc(NC(=O)c3ccc(Cl)cc3)ccc2OC[C@@H]2O[C@@H](CC(=O)NCc3cccc(F)c3)CC[C@@H]21	103.4*	nt	1.7	103.5*	34.3	32.3	60.9*
C[C@@H]1CN([C@@H](C)CO)C(=O)c2cc(NC(=O)Cc3cn(C)c4ccccc34)ccc2O[C@@H]1CN(C)Cc1ccncc1	30.3	-1.5	-1.5	nt	nt	nt	nt
O=C(c1ccncc1)N1C[C@H]2[C@@H](c3ccccc31)[C@@H](CO)N2C(=O)Nc1ccccc1Cl	44.9	nt	-0.8	nt	nt	nt	nt
COCC#Cc1ccc2c(c1)O[C@H](CN(C)Cc1ccncc1)[C@H](C)CN([C@@H](C)CO)S2(=O)=O	49.2	-0.1	2.2	nt	nt	nt	nt
COc1ccc(NC(=O)Nc2cccc3c2O[C@@H](CN(C)C(=O)Nc2cccc4ccccc24)[C@@H](C)CN([C@H](C)CO)C3=O)cc1	-15.5	0.7	-0.3	nt	nt	nt	nt
SMILES	T cruzi growth-1	IDH1 mut inh	KDM4C inh	T cruzi growth-2	T cruzi growth-3	3T3 cytotox	3T3 cytotox 2
CC(=O)Oc1ccc2c(c1C(C)C)CCC1C(C)(C)CCC[C@]21C (some centres undefined)	nt	-0.5	nt	nt	nt	nt	nt
COc1ccc(-c2ccc3c(c2)[C@H]2[C@H](CCN2C(=O)c2cnccn2)[C@H](CO)N3)cc1	107.6*	nt	-0.6	104.9*	111.6*	-4.5	-18.7
COc1ccc(S(=O)(=O)N2CCCCN3[C@H](CO)[C@H](c4ccc(C#CC(C)C)cc4)[C@H]3C2)cc1	101.7*	nt	0.2	105.4*	98.2*	71.6*	73.4*
O=S(=O)(Cc1ccccc1)N1CCCCN2[C@@H](CO)[C@H](c3ccc(C#Cc4ccccc4)cc3)[C@@H]2C1	116.7*	nt	-2.6	100.1*	82.1	51.2*	106.0*
N#C[C@@H]1[C@H](c2ccc(C#Cc3cccc(F)c3)cc2)[C@@H](CO)N1C(=O)C1CC1	?	nt	0.2	100.8*	94.8	3.2	71.3*
C[C@@H]1CN([C@H](C)CO)C(=O)c2cc(NC(=O)Nc3ccc(F)cc3)ccc2O[C@@H]1CN(C)C(=O)Nc1cccc2ccccc12	nt	-0.2	-3.1	nt	nt	nt	nt
C[C@H](CO)N1C[C@H](C)[C@H](CN(C)Cc2ccccc2)Oc2ccc(NC(=O)CCC(F)(F)F)cc2C1=O	-5.1	0.3	-0.2	nt	nt	nt	nt
C[C@H]1CN([C@@H](C)CO)C(=O)c2cc(NC(=O)NC3CCCCC3)ccc2O[C@@H]1CN(C)Cc1ccc(Cl)c(Cl)c1	49.7	0.5	1.2	nt	nt	nt	nt
O=C(C[C@H]1CC[C@@H]2NC[C@H](O)COC[C@H]2O1)NCc1ccc(Oc2ccccc2)cc1	29.0	nt	1.6	nt	nt	nt	nt
C[C@H]1CN([C@@H](C)CO)C(=O)c2cc(-c3ccc(C(=O)N(C)C)cc3)cnc2O[C@H]1CN(C)Cc1ccc(C(=O)O)cc1	43.3	0.4	0.4	nt	nt	nt	nt
COc1ccc(S(=O)(=O)Nc2ccc3c(c2)C(=O)N([C@H](C)CO)C[C@@H](C)[C@H](CN(C)Cc2ccc4c(c2)OCO4)OCCCC[C@H](C)O3)cc1	?	4.8	17.9	108.4*	50.4	5.8	105.0*
Clc1ccc(N2CCN(Cc3c[nH]c4ncccc34)CC2)cc1	nt	1.7	nt	nt	nt	nt	nt

Screening results as filed in PubChem.
